Bioassay records from PubChem BioAssay.
MC4R antag cAMP – MC4R antagonists of cAMP signaling, primary screen, cell-based, TR-FRET, antagonist arm of biased-ligand search. Melanocortin receptor 4 (Homo sapiens), P32245. MC4R-expressing cells, MTII-stimulated cAMP, LANCE TR-FRET. inhibition, % at 6.5 µM. actives 0.48% (n = 360,000). AID 540295, 2011;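 active means inhibition above its plate's cutoff, the mean of tested wells on that plate plus 3 SD, cut at about 29% in these data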;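 further: 0% = Melanotan II alone and 100% = Melanotan II plus saturating MCL0020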
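Assay system: human MC4R-expressing U2OS cells; reagent: Melanotan II stimulation of cells; dosing: 6.5 µM single dose; timing: compound 30 min, challenge 1 h, detection 1 h; signal: TR-FRET cAMP assay; replicates: one well per compound, no replicates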
aDG glyco act – activators of alpha-DG glycosylation, primary screen, uHTS, Pro5-aDG cells, AlphaScreen; alpha-DG glycosylation AlphaScreen (IIH6); 0% Pro5, 100% B10-LARGE cell signal; activation, % at 10 µM; actives 0.22% (n = 360,000); AID 624168, 2012;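 active means activation of at least 8% versus controls, or a plate z-score of at least 8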;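 further: Pro5 are CHO cells carrying HIG-tagged alpha-DG that lacks glycosylation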
TAG inh – inhibitors of triacylglycerol accumulation, primary screen, cell-based, uHTS, fluorescence, H9c2; H9c2 cells, Nile Red lipid (TAG) fluorescence; cells loaded with 200 µM oleic acid; inhibition, % at 12.5 µM; actives 0.66% (n = 230,000); AID 651582, 2012;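 active means pattern-corrected inhibition of lipid staining of at least 50% with the nuclear-stain viability signal not falling by more than 50%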;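 further: 0% = DMSO wells and 100% = triacsin C control wells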
TbMetRS inhib – T. brucei MetRS inhibitors, primary screen, biochemical, luminescence. methionyl-tRNA synthetase (Trypanosoma brucei brucei). purified T. brucei MetRS, ATP depletion, Kinase-Glo luminescence. inhibition, % at 11.9 µM. actives 0.4% (n = 360,000). AID 624268, 2012;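 active means inhibition above a per-plate cutoff of the control wells' mean inhibition plus 3 SD, cut at about 5.5% in these data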;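 further: 0% = DMSO wells median and 100% = median of wells with control inhibitor compound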
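Test system – parasite MetRS enzyme · Reagent – substrates ATP, L-methionine and bulk Escherichia coli tRNA · Doses – 11.9 µM compound single dose, 0.9% DMSO · Times – 15 min enzyme-compound preincubation, 2 h reaction, 10 min detection, 25 °C · Signal – Kinase-Glo luminescence, ATP depletion format · Controls – DMSO-only wells as low control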
NTR1 ag – agonists of human NTR1, primary screen, imaging, U2OS cells, beta-arrestin-GFP, high content | activation, % at 20 µM | NTR1-U2OS beta-arrestin-GFP spot imaging, agonist mode | actives 0.17% (n = 330,000);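 active means activation at or above 40% of the spot to cytoplasm intensity ratio, with at least 20 cells analyzed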;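 further: 0% = DMSO without peptide and 100% = 100 nM NTR1 peptide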
Target sequence (P30989 whole entry, looked up): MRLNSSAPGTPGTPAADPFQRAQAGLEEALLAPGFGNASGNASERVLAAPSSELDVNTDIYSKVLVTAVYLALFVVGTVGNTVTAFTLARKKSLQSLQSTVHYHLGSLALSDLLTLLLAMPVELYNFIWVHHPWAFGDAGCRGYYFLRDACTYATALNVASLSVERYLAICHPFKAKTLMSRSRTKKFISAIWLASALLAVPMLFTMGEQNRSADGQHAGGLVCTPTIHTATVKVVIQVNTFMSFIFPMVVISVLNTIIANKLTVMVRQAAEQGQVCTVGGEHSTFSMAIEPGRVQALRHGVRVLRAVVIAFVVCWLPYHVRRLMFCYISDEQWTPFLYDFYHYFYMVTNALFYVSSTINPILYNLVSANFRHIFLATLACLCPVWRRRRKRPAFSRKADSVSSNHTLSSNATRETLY
MC4R barr agon – MC4R agonists recruiting beta-arrestin, primary screen, cell-based, luminescence, agonist arm of biased-ligand search; activation, % at 8.9 µM; U2OS MC4R beta-arrestin complementation; percent of melanotan II response, DMSO zero; Melanocortin receptor 4 (Homo sapiens), P32245; AID 540308, 2011; actives 0.98% (n = 360,000);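 active means activation above a per-plate cutoff, the mean activation of sample wells on that plate plus 3 SD, cut at about 8% in these data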
MC4R barr ag – MC4R beta-arrestin agonists, retest, confirmation, cell-based, luminescence, U2OS; shares compounds with MC4R barr agon; U2OS MC4R beta-arrestin recruitment; scaled DMSO 0%, Melanotan II 100%; activation, % at 8.9 µM; actives 31% (n = 2,400); AID 602192, 2012;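 active means mean activation across replicates above the hit cutoff set in the earlier primary screen, cut at about 8% in these data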
MOR-DOR barr ag – agonists of MOR-DOR heterodimerization, counter-screen for MC4R biased agonist project, cell-based, luminescence; actives 5.8% (n = 2,400); activation, % at 9.2 µM; shares compounds with MC4R barr agon; U2OS PathHunter beta-arrestin, beta-gal luminescence; percent of deltorphin B response, DMSO zero;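 active means mean activation across replicates exceeds the hit threshold derived in the earlier primary screen, cut at about 18% in these data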;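 further: 100% = deltorphin B at 0.9 µM final and 0% = DMSO alone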
* hit, by the source's call. An excerpt weighted towards active compounds, which were near 2.4% of everything screened.

Results for COc1cccc(C2(c3cccc(OC)c3)CC2C(=O)Nc2cccc3ccccc23)c1 (configuration not stated) ?
MC4R antag cAMP: 10; aDG glyco act: 0; TbMetRS inhib: 1; NTR1 ag: 3; MC4R barr agon: 9.6*; MC4R barr ag: 1; MOR-DOR barr ag: 4

What do the screens show for `O=[N+]([O-])c1c(NCCCO)cc(Sc2ccc(Cl)cc2)c2nonc12`?
MC4R antag cAMP: -36; aDG glyco act: -1; TbMetRS inhib: 0; MC4R barr agon: -4

What do the screens show for `COc1cccc(Nc2nc(C(N)Cc3ccc(Cl)cc3)cs2)n1` (configuration not stated)?
MC4R antag cAMP: -6; aDG glyco act: 1; TAG inh: 23; TbMetRS inhib: 0; MC4R barr agon: 15*; MC4R barr ag: 8.4*; MOR-DOR barr ag: 9

Results for O=C(Cc1ccc(Cl)cc1)Nc1ccc(-c2nnc(-c3ccco3)o2)cc1 ?
MC4R antag cAMP: -2; aDG glyco act: 0; TAG inh: -12; TbMetRS inhib: 0; NTR1 ag: 1; MC4R barr agon: 12*; MC4R barr ag: 13*; MOR-DOR barr ag: 10

Results for CC(C)NC(=O)CCc1nc2cccnc2n1-c1ccccc1 ?
MC4R antag cAMP: -2; aDG glyco act: 0; TbMetRS inhib: 0; NTR1 ag: -1; MC4R barr agon: -1

How did C(=N\Nc1nc2ccccc2s1)/c1cccs1 do in these assays?
MC4R antag cAMP: 10; aDG glyco act: 0; TbMetRS inhib: 0; NTR1 ag: 2; MC4R barr agon: 5

What do the screens show for `O=C(Cn1nc(C(=O)O)c2ccccc2c1=O)Nc1cc(Cl)cc(Cl)c1`?
MC4R antag cAMP: 2; aDG glyco act: 0; TbMetRS inhib: -1; NTR1 ag: 3; MC4R barr agon: 12*; MC4R barr ag: 0; MOR-DOR barr ag: 5

How did CCCCn1c2c(c(=N)c3ccccc31)CCC2 do in these assays?
MC4R antag cAMP: 20; aDG glyco act: 0; TAG inh: -18; TbMetRS inhib: 0; NTR1 ag: 3; MC4R barr agon: 0

How did CC(=O)c1cccc(-c2cnc3c(NC=O)cc(-c4ccccc4F)cn23)c1 do in these assays?
MC4R antag cAMP: -8; aDG glyco act: 0; TAG inh: 6; TbMetRS inhib: 0; MC4R barr agon: 20*; MC4R barr ag: 20*; MOR-DOR barr ag: 3

What do the screens show for `CN(C)C(=O)c1cnc(Cc2c[nH]c3ccccc23)c(I)c1`?
MC4R antag cAMP: -1; aDG glyco act: 0; TAG inh: -2; TbMetRS inhib: -1; MC4R barr agon: 0

How did CCc1ccc(NC(=O)c2ccc3c(c2)C(=O)N(CCOC)C3Nc2ccc(CC)cc2)cc1 (configuration not stated) do in these assays?
MC4R antag cAMP: 1; aDG glyco act: 1; TAG inh: 18; TbMetRS inhib: 0; NTR1 ag: 1; MC4R barr agon: 12*; MC4R barr ag: 3; MOR-DOR barr ag: 9

How did CSCCC(c1nc2ccccc2[nH]1)n1c(=O)c(-c2ccco2)nc2ccccc21 (configuration not stated) do in these assays?
aDG glyco act: 0; TbMetRS inhib: -1

How did CCCNC(=O)C1(C)CCCN(Cc2cc(-c3ccccc3)nn2C)C1 (configuration not stated) do in these assays?
MC4R antag cAMP: 3; aDG glyco act: 0; TAG inh: -5; TbMetRS inhib: 0; MC4R barr agon: 0

What do the screens show for `Cc1ccc([N+](=O)[O-])cc1NC(=O)c1ccc(CSc2ccccc2)cc1`?
MC4R antag cAMP: 5; aDG glyco act: 0; TbMetRS inhib: 0; NTR1 ag: -1; MC4R barr agon: 14*; MC4R barr ag: 7; MOR-DOR barr ag: 4

What do the screens show for `O=C(Nc1ccccc1)c1cc(C2CCCCN2S(=O)(=O)c2ccccc2)on1` (configuration not stated)?
MC4R antag cAMP: 18; aDG glyco act: 0; TAG inh: 11; TbMetRS inhib: 0; MC4R barr agon: -1

What do the screens show for `O=C(O)CNC(=O)C(c1ccccc1)c1ccccc1`?
MC4R antag cAMP: 4; aDG glyco act: 0; TAG inh: 0; TbMetRS inhib: -1; NTR1 ag: 0; MC4R barr agon: -1

Results for CCCCCCCCN1C(=O)[C@H](CC(=O)NCc2cccc3ccccc23)C[C@@]2(C(=O)OCC)CCC=C12 ?
aDG glyco act: 1; TbMetRS inhib: -1

Results for CN(C)/C=C1\NC(=S)N(c2ccccc2)C1=O ?
MC4R antag cAMP: -1; aDG glyco act: 0; TAG inh: 6; TbMetRS inhib: 0; NTR1 ag: 0; MC4R barr agon: 0

What do the screens show for `COc1cc(OC)cc(-c2c(-c3cccs3)c3cc(-c4ccc(C(N)=O)cc4)ccc3n2C)c1`?
MC4R antag cAMP: 14; aDG glyco act: 1; TAG inh: -55; TbMetRS inhib: 0; NTR1 ag: 11; MC4R barr agon: 16*; MC4R barr ag: 11*; MOR-DOR barr ag: 4

Results for Cc1sc(NC(=O)CSc2nnc(COc3ccc(Cl)cc3)n2C)c(C#N)c1C ?
MC4R antag cAMP: 4; aDG glyco act: 0; TAG inh: -1; TbMetRS inhib: -1; NTR1 ag: 0; MC4R barr agon: 11*; MC4R barr ag: 4; MOR-DOR barr ag: 7

How did O=Nc1c2cc3ccccc3[nH]c-2c2ccccc12 do in these assays?
MC4R antag cAMP: -1; aDG glyco act: 0; TAG inh: -11; TbMetRS inhib: 0; MC4R barr agon: 10*; MC4R barr ag: 7; MOR-DOR barr ag: 11

Results for COc1ccc2nc(NC(C)=O)sc2c1 ?
MC4R antag cAMP: -4; aDG glyco act: 0; TAG inh: 11; TbMetRS inhib: 0; NTR1 ag: -3; MC4R barr agon: 0
